EC50 data for 5 molecules are collected here from PubChem BioAssay AID463080 (The Scripps Research Institute Molecular Screening Center, 2010).

Molecules are shown by their SMILES.

Broadly, the EC50 is the concentration that produces a half-maximal response.

Wee1-like protein kinase (Homo sapiens), sequence (P30291 whole entry K328M, the tested form may be a part): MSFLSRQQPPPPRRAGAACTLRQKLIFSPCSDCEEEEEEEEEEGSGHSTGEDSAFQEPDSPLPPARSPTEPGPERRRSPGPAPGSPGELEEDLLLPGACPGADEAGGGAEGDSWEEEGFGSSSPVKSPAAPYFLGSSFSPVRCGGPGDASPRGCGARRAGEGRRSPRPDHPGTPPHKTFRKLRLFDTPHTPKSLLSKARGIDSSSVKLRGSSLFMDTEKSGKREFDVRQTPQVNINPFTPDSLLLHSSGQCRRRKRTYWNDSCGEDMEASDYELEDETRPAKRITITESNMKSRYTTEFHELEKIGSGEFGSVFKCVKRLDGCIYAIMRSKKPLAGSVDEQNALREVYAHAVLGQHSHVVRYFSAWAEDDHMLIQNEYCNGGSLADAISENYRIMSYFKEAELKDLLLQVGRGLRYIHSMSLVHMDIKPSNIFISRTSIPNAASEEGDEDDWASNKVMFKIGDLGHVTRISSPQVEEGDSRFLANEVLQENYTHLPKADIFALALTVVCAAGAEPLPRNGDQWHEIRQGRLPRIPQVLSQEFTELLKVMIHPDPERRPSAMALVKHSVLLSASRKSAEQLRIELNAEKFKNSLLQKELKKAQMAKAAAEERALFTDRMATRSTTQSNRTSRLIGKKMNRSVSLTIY

This test concerns the target Wee1-like protein kinase (Homo sapiens) (UniProt P30291). Description: WEE1 degradation inhibition, concentration series – cell-based, HeLa, WEE1K328M-luciferase, luminescence, assay provider, late-stage follow-up (AID 463080). The settings on record: HeLa WEE1K328M-luciferase stabilization. The gist of the method: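 Material – transfected HeLa with WEE1 K328M–luciferase reporter · Timing – 20 h compound treatment at 37 °C · Detection – lytic luciferase luminescence · Read-out – EC50 of WEE1-fusion to luciferase-only luminescence ratio, higher meaning stabilization · Repeats – four replicate wells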
With `c1ccc2[nH]c(CNc3nc(N4CCOCC4)nc4c3ncn4-c3ccsc3)nc2c1`, the EC50 is 624 nM. For `Clc1ccc2nc(CNc3nc(N4CCOCC4)nc4c3ncn4-c3ccsc3)[nH]c2c1` the value was 164 nM.

For `O=[N+]([O-])c1cccc2[nH]c(CNc3nc(N4CCOCC4)nc4c3ncn4-c3ccsc3)nc12`, the EC50 was 40 nM. With `CC(C)n1cnc2c(NCc3nc4c([N+](=O)[O-])cccc4[nH]3)nc(N3CCOCC3)nc21`, the EC50 was 201 nM. For the molecule `CCOC(=O)c1cccc2[nH]c(CNc3nc(N4CCOCC4)nc4c3ncn4-c3ccsc3)nc12`, the EC50 was 207 nM.
